Series [1] addresses T1, Progesterone receptor (Homo sapiens) (UniProt P06401).
T1 sequence (whole entry): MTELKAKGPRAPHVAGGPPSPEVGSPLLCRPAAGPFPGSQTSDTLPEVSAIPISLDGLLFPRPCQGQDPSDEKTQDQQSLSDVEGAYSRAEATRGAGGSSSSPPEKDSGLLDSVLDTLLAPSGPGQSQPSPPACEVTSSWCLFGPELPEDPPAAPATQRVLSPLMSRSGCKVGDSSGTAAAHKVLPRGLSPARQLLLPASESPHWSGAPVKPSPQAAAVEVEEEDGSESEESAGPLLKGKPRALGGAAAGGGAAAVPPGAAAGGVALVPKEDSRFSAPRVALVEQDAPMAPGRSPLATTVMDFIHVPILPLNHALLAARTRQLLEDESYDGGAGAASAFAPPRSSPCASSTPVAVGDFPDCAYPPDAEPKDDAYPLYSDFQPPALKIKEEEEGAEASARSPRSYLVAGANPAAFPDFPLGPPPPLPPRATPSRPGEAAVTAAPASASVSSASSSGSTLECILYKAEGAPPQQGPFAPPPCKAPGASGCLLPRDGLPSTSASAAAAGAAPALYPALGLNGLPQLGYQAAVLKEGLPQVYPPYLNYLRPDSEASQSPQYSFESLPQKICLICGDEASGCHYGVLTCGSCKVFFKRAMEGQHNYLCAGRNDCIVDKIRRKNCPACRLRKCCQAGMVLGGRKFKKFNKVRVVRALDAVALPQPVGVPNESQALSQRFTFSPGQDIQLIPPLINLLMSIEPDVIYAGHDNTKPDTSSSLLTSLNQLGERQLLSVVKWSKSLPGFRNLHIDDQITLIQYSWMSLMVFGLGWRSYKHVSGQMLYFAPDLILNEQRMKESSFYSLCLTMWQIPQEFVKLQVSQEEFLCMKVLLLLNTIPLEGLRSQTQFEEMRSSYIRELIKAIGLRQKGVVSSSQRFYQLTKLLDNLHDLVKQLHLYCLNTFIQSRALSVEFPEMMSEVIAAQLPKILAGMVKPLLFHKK
Put plainly: Agonist activity at human progesterone receptor expressed in CHO-K1 cells harboring firefly luciferase gene after 20 hrs by One-Glo luciferase reporter gene assay. It counts as cell-based. The method in brief:
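Cell-based luciferase reporter assays for GR, AR and PR, run in agonist and antagonist modes. Potency and Emax are averages of at least two determinations, reported with SD.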
On the technique in general: Reporter assays use an easily measured gene product as a stand-in for the process of interest.

Series [2] can be described thus: Half-life in rat at 0.5 mg/kg, iv. It counts as ADME, organism-based. As to conditions: in vivo. The method in brief: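 Rat PK study. The iv dose of 0.5 mg/kg was given in 10% DMSO, 70% PEG 400 and 20% water. The oral dose of 5 mg/kg was given in 5% DMSO / 95% of 0.2% Tween 80 in 0.25% CMC, adjusted to pH 4 for one compound. Read-outs were CL, Vss, iv t1/2, F, Cmax and AUC.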

Series [3] concerns Mus musculus. Put plainly: In vivo antagonist activity at glucocorticoid receptor in tumor of human HCC1806 cells xenografted in hsd:athymic Nude-Foxn1nu mouse assessed as reduction in cortisol-stimulated FKBP5 mRNA expression at 150 mg/kg, po administered as single dose via gavage and measured at 3 hrs post cortisol addition by qRT-PCR analysis (reference value: 2.3 to 4). It counts as functional. The method in brief:
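HCC1806 TNBC xenograft tumors in mice. Cortisol 5 mg/kg given orally as a bolus to activate GR. The compound was given as a single oral gavage dose of 150 mg/kg, with vehicle controls. Tumors were collected 3 and 6 h after cortisol, and FKBP5 mRNA was measured by RT-qPCR relative to vehicle. n = 3 mice/group. One-way ANOVA with Dunnett's test versus vehicle.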

The nature of series [4]: Toxicity in female rat assessed as effect on food consumption at 250 mg/kg/day, po administered once daily via gavage for 14 days. The conditions noted are these: in vivo, 336 h. It counts as organism-based.
Series [5] can be described thus: Toxicity in female rat assessed as effect on uterine weight at 250 mg/kg/day, po administered once daily via gavage for 14 days. As to conditions: in vivo, 336 h. It is filed as organism-based.

Calls of active or inactive are those of the source. No cut-off for these calls is given here.

As to `CC#C[C@]1(O)CC[C@H]2[C@@H]3CCC4=CC(=O)CC[C@]4(C)[C@H]3[C@@H](c3ccc(N(C)C)cc3)C[C@@]21C`, the agonist activity entry in series [1] is “inactive”. The half-life in series [2] was 1.8 h. In series [3], the “fold change (FC)” value is 2.8. The Activity entry in series [4] and in series [5] was “Non-Toxic” throughout.

The half-life is the time in which the quantity being followed falls by half.
